The source of these data is publication PMC11577422 (Chemical Research in Toxicology, 2024).

Data set [1] concerns pRH. In words: GSH depletion in pRH after exposure to 2-MF. As to conditions: data not shown. The class given is cell-based, rat.
The subject of data set [2] is primary rat hepatocytes (pRH). Kind of data set: Adduct formation. As to conditions: for AcCys-AcA formation in cell supernatants / formation of AcLys-AcA in cell supernatants: pRH incubated with 2-MF (10–1000 μM) or AcA (0.1–5 μM), 1–48 h; for AcLys-AcA in cell supernatant compared to the negative control: pRH. It counts as in vitro ADME. Put shortly: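 Hepatocytes came from adult male Wistar rats (150–250 g) and were used only at ≥80% viability. Cells were seeded at 1 million cells/mL on collagen-coated dishes, allowed 3 h to attach, then PBS-washed. Incubation was at 37 °C, 5% CO₂ with test compound for 1, 6, 18, 24 or 48 h. Supernatants got 1 μM final AcLys-BDA internal standard, SPE cleanup, then UHPLC-ESI⁺-MS/MS (MRM m/z 269.2/164.2). Untreated negative control; n = 3–6.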

The nature of data set [3]: Cytotoxicity via cell viability using resazurin reduction in pRH. The class given is cell-based. As to conditions: male, Wistar, rat, primary rat hepatocytes. (In general: The colour change of resazurin is a common sign of viable cells or microbes.)
The target of data set [4] is CYP 2E1 (Homo sapiens, UniProt P05181). It counts as in vitro ADME. As to conditions: Supersomes CYP 2E1, 100 and 500 μM 2-MF, 10, 30 or 60 min; negative control without NADPH.
In data set [5] the test system is rat liver microsomes (RLM). It counts as in vitro ADME. As to conditions: RLM, untr.; II) low substrate concentrations (10 and 100 μM 2-MF); 10 min. An outline of the steps:
(§1)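 Pooled liver microsomes (male Sprague–Dawley rat; mixed-gender human) at 1.0 mg protein/mL in 50 mM phosphate or Tris buffer with 3 mM MgCl₂ and 4 mM AcLys trap. Preincubated with 2-MF (10–750 μM) for 5 min at 37 °C, NADPH-started, 10 min. Stopped with cold MeCN containing 1 μM AcLys-BDA; AcLys-AcA by HPLC-MS/MS. Kinetics fitted biphasically; heat-inactivated and no-NADPH controls; n = 3–6.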

Data set [6] relates to rat liver microsomes (RLM). Particulars: ref Ravindranath and Boyd (1985) [9], cited from earlier work; for Km: RLM.
The test system of data set [7] is human liver microsomes (HLM). The class given is in vitro ADME. As to conditions: 10 min. An outline of the steps: as §1
In data set [8] the test system is HepG2 cells. In words: GSH depletion in HepG2 cells after exposure to 2-MF. It counts as cell-based. Particulars: data not shown.
The nature of data set [9]: Chemical reaction of AcA with AcCys, adduct determined by HPLC-MS/MS. Particulars: AcA (1 μM) with AcCys (4 mM) in water, 37 °C. The class given is physicochemical. Put shortly: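 Mixture shaken at 600 rpm and sampled over incubation time. Adduct was detected by HPLC-ESI⁺-MS/MS on a Synergi Hydro-RP column with a formic acid/acetonitrile gradient, MRM quantifier m/z 241.9/112.9, and reported as peak area (AUC). n = 3, mean ± standard deviation.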

The nature of data set [10]: Chemical reaction of AcA with AcLys, adduct determined by HPLC-MS/MS. The class given is physicochemical. An outline of the steps:
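AcA was at 10 μM; the mixture was shaken at 600 rpm to mimic the microsomal incubation matrix and sampled over time. AcLys-AcA was measured by HPLC-ESI⁺-MS/MS. n = 3, mean ± standard deviation.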

Data set [11] can be described thus: Stability of AcLys-AcA in solvents. It counts as physicochemical.
In data set [12] the test system is human liver microsomes (HLM). Particulars: 50 μM furan, ref Gates et al. (2012) [30]; cited from earlier work.
The test system of data set [13] is CYP 2E1. As to conditions: ref Peterson et al. (2005) [32]; cited from earlier work.
Data set [14] relates to rat liver microsomes (RLM). Particulars: pretr., ref Peterson et al. (2005) [32]; cited from earlier work.
For data set [15], the system named is CYP 2E1. As to conditions: cited from earlier work.
In data set [16] the test system is rat liver microsomes (RLM). As to conditions: untr., 50 μM furan, ref Gates et al. (2012) [30]; cited from earlier work.
[17] abbreviates: 20 or 400 μM furan, ref Gates et al. (2012) [30].

Where two headings read alike, the source gives them in different places. Bounds are passed on as bounds.

The EC50 is the concentration that produces a half-maximal response. As usually defined, the Km is the substrate concentration at which the rate is half of its maximum.

Chain of CYP 2E1 (Homo sapiens, UniProt P05181) (P05181 whole entry): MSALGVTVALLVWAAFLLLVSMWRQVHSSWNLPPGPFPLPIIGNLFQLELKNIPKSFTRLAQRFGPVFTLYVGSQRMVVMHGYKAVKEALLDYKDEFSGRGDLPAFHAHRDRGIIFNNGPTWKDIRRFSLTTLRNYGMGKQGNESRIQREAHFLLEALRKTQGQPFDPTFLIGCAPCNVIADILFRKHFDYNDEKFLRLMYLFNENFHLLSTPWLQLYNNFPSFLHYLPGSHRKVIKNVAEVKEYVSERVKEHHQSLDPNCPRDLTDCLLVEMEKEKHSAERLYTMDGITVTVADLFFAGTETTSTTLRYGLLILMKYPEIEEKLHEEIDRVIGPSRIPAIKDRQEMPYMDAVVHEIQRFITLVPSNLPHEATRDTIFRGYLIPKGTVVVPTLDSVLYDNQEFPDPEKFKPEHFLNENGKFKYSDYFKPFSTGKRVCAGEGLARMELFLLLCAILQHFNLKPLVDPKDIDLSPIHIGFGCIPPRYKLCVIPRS

In the case of `Cc1ccco1` [2-MF, 2-Methylfuran], the “depletion of GSH” value in data set [1] and in data set [8] was “no depletion of GSH” throughout. The “AcCys-AcA formation in cell supernatants” value in data set [2] is “No evidence of AcCys-AcA formation”. The “formation of AcLys-AcA in cell supernatants” value in data set [2] is “detected”. Further, the “AcLys-AcA in cell supernatant compared to the negative control” value in data set [2] (100 μM 2-MF, 1 h) is “significant increase”. For the same compound, the EC50 at 24 h in data set [3] was 551 ± 53.1 µM. Further, in data set [4], the “AcA formation compared to the negative control” value is recorded as “significant formation of AcA”. Moreover, the vmax is recorded as 0.09 μmol/(mg prot.·min) in data set [5]; 0.53 μmol/2 mg microsomal protein/min in [6] (RLM from untreated rats, Eadie-Hofstee); 0.81 μmol/2 mg microsomal protein/min in [6] (rats pretreated with phenobarbital); 0.88 μmol/(mg prot.·min) in [7] (HLM; I) high substrate concentrations (250, 500, 750 μM 2-MF)); 0.12 μmol/(mg prot.·min) in [7] (HLM; II) low substrate concentrations (10 and 100 μM 2-MF)). Further, the Km in data set [6] (pretr. (phenobarbital)) is 463 µM; in data set [6] (untr., 2.5–20 mM total 2-MF), 1420 µM.

As to `CC(=O)C=CC=O` [AcA, 3-acetylacrolein], the “AcCys-AcA formation in cell supernatants” value in [2] was “No evidence of AcCys-AcA formation”. The “formation of AcLys-AcA in cell supernatants” value in data set [2] is reported as “detected”. In addition, the “AcLys-AcA in cell supernatant compared to the negative control” value in [2] (0.5 μM AcA, 48 h) was “differed significantly”; in data set [2] (5 μM AcA, all time points (1–48 h)) it was “highly significant increase”. Moreover, the “time to completion of adduct formation” value in data set [9] is below 1 min; in data set [10] (AcA (1; 10 μM) with AcLys (4 mM) in K2HPO4 buffer (50 mM, pH 7.4), 37 °C) it was below 1 min. Besides, the response in data set [3] was half-maximal at 8.5 ± 1.3 µM (EC50 at 24 h).

For the compound `CC(=O)N[C@@H](CCCCN1C(=O)C=CC1C)C(=O)O` (stereo partly drawn) [AcLys-AcA, L-2-Acetamido-6-(2-methyl-5-oxo-2,5-dihydro-1H-pyrrol-1-yl)hexanoic Acid], the “stability (NMR)” value in [11] (in organic solvents) is recorded as “unstable”. The “stability of NMR and MS signals” value in data set [11] (in water) is given as “stable”. The “stability of adduct yield” value in data set [10] (reaction mixture of AcA with AcLys (4 mM) in K2HPO4 buffer pH 7.4, 37 °C) is reported as “stable for up to 24 h”.

As for `c1ccoc1` [Furan], the vmax is listed as 0.0013 μmol/(mg prot.·min) in data set [12]; 34 ± 4 pmol BDA/pmol CYP/min in [15] (20 or 400 μM furan, ref [30]); 0.0016 μmol/(mg prot.·min) in data set [16]. Besides, the Ecat in data set [13] is 3.9e-1; in data set [15] (ref Gates et al. (2012) [30]) it was 1.4. The Km was 65.1 ± 16.4 µM in data set [13], 18.5 ± 6.8 µM in [14] and 24 ± 13 µM in data set [15] (setting [17]). Also, the kcat in data set [13] is given as 26 μmol/(μmol CYP·min); in data set [15] (setting [17]) it was 34 ± 4 μmol/(μmol CYP·min).
